# MBD2 DNA inh = blocks human MBD2 binding to methylated DNA. actives 0.31% (n = 370,000). TR-FRET, MBD2 binding to methylated oligonucleotide. inhibition, % at 4.4 µM. Q9UBB5; in the data active means inhibition above about 13%
# LEDGF integ inh = blocks HIV-1 LEDGF/p75-dependent DNA integration. inhibition, % at 3.7 µM. actives 0.64% (n = 370,000). AID 743269. TR-FRET IN-LEDGF/p75 DNA integration, Eu/Cy5;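 active means inhibition above the screen-wide mean plus 3 SD, cut at about 13% in these data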;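 further: signal is the Cy5 over europium emission ratio at 671 and 618 nm; 0% = plate median of compound wells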
# Rin1-Abl PPI inh = human Rin1-Abl interaction inhibition | TR-FRET Rin1/Abl binding, biochemical | P00519+Q13671 | inhibition, % at 7.35 µM | actives 0.4% (n = 360,000) | AID 588664; in the data active means inhibition above about 5%, passing the limit was not always enough
# TDP2 absorb = blocks human TDP2 phosphodiesterase activity; O95551; recombinant TDP2, T5PNP hydrolysis, p-nitrophenol absorbance 415 nm; inhibition, % at 12.8 µM; actives 0.34% (n = 370,000);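 active means inhibition above the mean of all tested compounds plus 3 SD, set per campaign, cut at about 25% in these data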;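 further: 0% = DMSO with enzyme and 100% = buffer with substrate but no TDP2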
#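 Assay system: Recombinant human TDP2 | Quantity: 120 nM TDP2 per well | Incubation: 2 h at 37 °C | Signal: Epi absorbance | Evaluation: Percent inhibition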
# UHRF1 MBD2 ctr = human UHRF1 methylated DNA binding inhibitors; inhibition, % at 4.4 µM; UHRF1 binding to methylated oligo, TR-FRET; actives 0.75% (n = 370,000); in the data active means inhibition above about 21%;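 further: UHRF1 SRA domain binding a hemimethylated CpG hairpin DNA probe; 0% = median of test compound wells and 100% = reference inhibitor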
# IN multimer up = counter-screen for LEDGF/p75 integration inhibitors: HIV-1 integrase multimerization activators; shares compounds with LEDGF integ inh; TR-FRET HIV-1 integrase multimerization, biochemical; activation, % at 7.7 µM; actives 17% (n = 2,000); in the data active means activation above about 8.9%
# TR-FRET interf = TR-FRET optical interference, LEDGF/p75 integration counter-screen | 2,000 tested, under 10 active | TR-FRET optical interference counterscreen, HIV-1 IN multimerization | shares compounds with LEDGF integ inh | inhibition, % at 7.7 µM | AID 1053135;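 active means inhibition above the mean over all tested compounds plus 3 SD, which no compound reached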;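 further: 0% = integrase with antibodies and DMSO and 100% = antibodies without integrase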
# LEDGF integ conf = LEDGF/p75-dependent HIV-1 integration inhibition, confirmation; inhibition, % at 3.7 µM; TR-FRET LEDGF/p75-dependent HIV-1 integration, biochemical; shares compounds with LEDGF integ inh; AID 1053136; actives 36% (n = 2,000); in the data active means inhibition above about 14%
# Numbers without * were called inactive; / = not tested or not shown. Shown are actives, neighbours in structure and some others; about 1.9% of the full set was active somewhere.
SMILES,MBD2 DNA inh,LEDGF integ inh,Rin1-Abl PPI inh,TDP2 absorb,UHRF1 MBD2 ctr,IN multimer up,TR-FRET interf,LEDGF integ conf
CCOC(=O)c1cnc2c(ccc3ccccc32)c1N,-2,60*,1,2,0,8,-40,-1
O=c1c(-c2c(O)cc(O)c3c(=O)cc(-c4ccc(O)cc4)oc23)c(-c2ccc(O)cc2)oc2cc(O)cc(O)c12,11,25*,7,0,12,40*,-204,50*
CC(=O)Nc1ccc(S(=O)(=O)NCCC(=O)OC(C)C(=O)NC2(C#N)CCCCC2)cc1 (configuration not stated),1,67*,2,-5,0,-1,3,-8
C=C(C)/C=C1/C(Cc2ccccc2)N(CC2CC2)C(=N)N1C(=O)OCc1ccccc1 (configuration not stated),5,0,/,-6,-2,/,/,/
Oc1ccc(NC(=S)Nc2ccc(O)cc2)cc1,-4,17*,1,20,-5,6,-28,1
Cc1ccc(-n2ccnc(SCC(=O)NCCc3ccccc3)c2=O)cc1F,-6,17*,4,-10,-4,3,-10,-9
CCOC(=O)/C=C/C(=O)Nc1ccccc1-c1ccccc1NC(=O)/C=C/C(=O)OCC,0,56*,0,12,-2,0,-1,-9
COc1cc([C@H]2OC[C@H]3[C@@H]2CO[C@H]3c2ccc(O)c(OC)c2)ccc1O,2,-4,4,12,0,/,/,/
COc1ccc(-n2c(Cn3c(=O)sc4ccccc43)nnc2SCC(=O)N2CCCCC2)cc1,4,1,5,-5,1,/,/,/
Cc1ccc(NCc2ccccc2F)cc1,0,0,-2,-1,-1,/,/,/
CC(CCc1ccccc1)NC(=O)CN1CCc2ccccc2C1 (configuration not stated),2,15*,2,-15,22*,-2,7,-7
CN1CCC/C1=C/C=C1\SC(=S)NC1=O,-12,18*,-34,6,-16,17*,-61,-2
O=C(O)CCN(Cc1ccccc1)S(=O)(=O)c1ccc(Cl)cc1F,2,5,4,-16,7,/,/,/
CCN(CC)C(=O)C1=C(C)N(CCCN2CCCC2=O)C(=O)C(CC(=O)NCCc2ccccn2)C1 (configuration not stated),4,2,0,1,1,/,/,/
CCN(CC)C(=O)C1=C(C)N(Cc2ccc(C(C)(C)C)cc2)C(=O)C(CC(=O)NC(c2ccccc2)c2ccccc2)C1 (configuration not stated),-3,70*,7,-11,1,1,-5,-10
COC(=O)[C@]12C[C@H](CC(=O)N3CCCC3)C(=O)N(Cc3ccco3)C1=C[C@H](COCc1ccccc1)O[C@@H]2C,-6,2,/,11,1,/,/,/
COC1=C(NCc2ccc3c(c2)OCO3)C(=O)C(OC)=C(NCc2ccc3c(c2)OCO3)C1=O,-1,13*,-3,5,-6,-1,4,1
O=c1/c(=C/c2ccco2)sc2n1CN(c1ccccc1)CN=2,-7,17*,-5,-1,-2,2,-8,4
O=C(c1ccccc1)c1nn(-c2ccc(Cl)cc2)c(=O)cc1C(F)(F)F,-4,23*,-1,3,-3,0,-1,19*
COc1ccc(NC(=O)CCCn2cnc3ccccc3c2=O)c(OC)c1,1,16*,0,-14,2,-1,2,-13
O=C(O)C(O)Cc1c[nH]c2ccccc12 (configuration not stated),-4,2,-1,13,-1,/,/,/
CNC(=S)N/N=C/c1ccc(-c2ccc(C(=O)O)cc2)o1,-2,4,-5,2,3,/,/,/
Cc1ccc(NC(=O)C2C3C=CC(O3)C2C(=O)O)c(C)c1 (configuration not stated),0,2,4,-6,2,/,/,/
C=CCCC1CN(Cc2ccc(OC)cc2)S(=O)(=O)c2c(cccc2N(C)S(=O)(=O)c2ccc(C)cc2)O1 (configuration not stated),0,89*,/,10,-2,2,-10,-8

# Screens: PubChem, The Scripps Research Institute Molecular Screening Center
